Sampled rows, rich in hits. Any-hit rate of the full collection: about 4%.
Mdm2-MdmX inh – inhibitors of human Mdm2/MdmX interaction; AID 485346; SaOS-2 split-luciferase Mdm2/MdmX complementation, luminescence; inhibition, % at 8 µM; hit rate 3% among 330,000; O15151+Q00987;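 active means inhibition of at least 50% at 8 µM in the primary screen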
CHOP UPR activ – apoptotic UPR (CHOP) activation | CHO-CHOP luciferase reporter, luminescence; percent of tunicamycin response over DMSO baseline | activation, % at 10 µM | hit rate 0.34% among 330,000 | AID 449763;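 active means at 10 µM dose, activation of 40% or more, normalized to positive control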;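 further: 100% = tunicamycin at 10 µg/mL and 0% = DMSO alone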
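System: CHO CHOP reporter cells. Amount: 500 cells per well. Buffer or medium: F12 medium, 10% FBS. Compound dosing: one dose, 10 µM in 0.5% DMSO. Incubation: 6 h compound exposure at 37 °C after overnight seeding. Technique: Steady-Glo luciferase luminescence. Benchmarks: tunicamycin and DMSO controls.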
ABHD5 PLIN5 PPI – inhibitors of human ABHD5-perilipin-5 interaction | Split G. princeps luciferase complementation, luminescence, 4 h | inhibition, % at 4 µM | hit rate 0.78% among 360,000;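 active means inhibition above the mean inhibition across every tested compound plus 3 SD, cut at about 22% in these data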;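 further: 0% = DMSO only wells and the 100% control is not disclosed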
XBP1 UPR activ – adaptive UPR (XBP1) activation; hit rate 0.33% among 330,000; CHO-XBP1 luciferase reporter, IRE1-XBP1 UPR activation, luminescence; percent of tunicamycin response, DMSO as zero; activation, % at 20 µM;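 active means versus positive control, 20 µM dose yields 30% or more activation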;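 further: 100% = tunicamycin at 10 µg/mL and 0% = DMSO only wells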
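Material: IRE1-XBP1 luciferase reporter CHO line / Quantity: one thousand reporter cells per well / Buffer or medium: F12 with 10% serum / Compound: 20 µM single concentration, DMSO 1% / Times: 6 h treatment, 37 °C / Detection: Steady-Glo luciferase glow luminescence, 10 min after reagent addition / Benchmarks: tunicamycin high, DMSO low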
Granule exo inh – lytic granule exocytosis inhibition. TALL-104 LAMP-1 surface exposure, flow cytometry; cells stimulated with thapsigargin and PMA. inhibition, % at 10 µM. hit rate 0.66% among 360,000;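 active means inhibition above about 55%, limit read from the data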
Mdm2-MdmX conf – human Mdm2/MdmX binding inhibition, confirmed | inhibition, % at 8 µM | luminescent assay | AID 489028 | shares compounds with Mdm2-MdmX inh | hit rate 55% among 10,000; in the data active means inhibition above about 40%
Full FLuc ctr – counter-screen for Mdm2/MdmX inhibitors: full-length luciferase. SaOS-2 full-length luciferase counterscreen, luminescence. AID 504607. shares compounds with Mdm2-MdmX inh. inhibition, % at 8 µM. hit rate 77% among 6,200;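 active means mean inhibition at 8 µM reaching about 37%, which flags the compound as non-specific, limit read from the data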;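 further: p53-null SaOS-2 cells with luciferase driven by a doxycycline-inducible promoter; compound on cells about two nights before reading with doxycycline added after day one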
An asterisk follows results filed as active; nt = no result given.

SMILES | Mdm2-MdmX inh | CHOP UPR activ | ABHD5 PLIN5 PPI | XBP1 UPR activ | Granule exo inh | Mdm2-MdmX conf | Full FLuc ctr
CCN1C(=O)/C(=C/c2cccs2)SC1=Nc1ccc(OC)cc1 | -15 | 1 | -1 | 1 | -6 | nt | nt
Nc1c(C(=O)Nc2ccccc2)sc2nc(N3CCOCC3)c3c(c12)CCCC3 | nt | nt | -10 | nt | 0 | nt | nt
Cc1ccc(NC(=O)c2cc3ccccc3cc2O)cc1 | -33 | 4 | -6 | 3 | -6 | nt | nt
CCOC(=O)[C@H]1[C@H]2COc3ccc(Cl)cc3[C@@H]2N2C(=O)c3ccc(Cl)cc3NC(=O)[C@@]12C | 53* | 0 | 2 | 6 | -9 | 25 | nt
CCOC(=O)CCCCCC(=O)Nc1ccc2c(c1)CC(=O)N([C@H](C)CO)C[C@@H](C)[C@H](CN(C)Cc1ccc3c(c1)OCO3)O2 | 20 | 1 | -3 | -3 | 2 | nt | nt
Cc1nn(CC(=O)NC(=O)NC2CCCCC2C)c(=O)c(C#N)c1C (centres undefined) | 3 | 0 | 0 | -1 | -2 | nt | nt
COc1ccc(-c2csc(NC(=S)NC(=O)c3ccc(S(=O)(=O)N(C)C)cc3)n2)cc1OC | 70* | 7 | 5 | 3 | 9 | 23 | nt
Cc1ccc(C(=O)NCC(=O)OCC(=O)c2c(N)n(C)c(=O)n(C)c2=O)cc1C | 1 | 0 | -3 | 2 | 6 | nt | nt
N=c1c2c(-c3ccccc3)c(-c3ccccc3)n(Cc3ccccc3)c2ncn1CCO | 73* | 5 | 8 | 3 | 14 | 65* | 40*
CN1CCC(=C2c3ccccc3C(O)c3ccccc32)CC1 (centres undefined) | 3 | -1 | 4 | -1 | 15 | nt | nt
CCN(CC)CCN(C(=O)/C=C/c1cccs1)c1nc2ccc(C)cc2s1 | 65* | 0 | 15 | -3 | 4 | 20 | nt
COc1cc(NC(=O)c2cc(-c3cccnc3)nc3ccc(Br)cc23)cc(OC)c1 | 23 | 1 | -1 | 6 | -28 | nt | nt
Cc1[nH]nc2c1C(c1cc(Br)cs1)C(C#N)=C(N)O2 (centres undefined) | 70* | 18 | 11 | 7 | -3 | 30 | nt
O=C1NC(=O)C(c2ccc(Cl)cc2Cl)N1 (centres undefined) | nt | nt | 5 | nt | 5 | nt | nt
O=C(OCC(=O)N1N=C(c2ccc(Cl)cc2)CC1c1ccco1)c1ccco1 (centres undefined) | -21 | 0 | 1 | -1 | -3 | nt | nt
N=c1n(CCN2CCOCC2)c2ccccc2n1CC(O)COc1ccccc1 (centres undefined) | 16 | 4 | 8 | -6 | -1 | nt | nt
Cn1c(=O)[nH]c(=O)c2c1nc(Br)n2CCCSc1nc2ccccc2o1 | 65* | 0 | 1 | 0 | -1 | 56* | 98*
Cc1cccc(N2CCN(S(=O)(=O)c3ccc4c(c3)CC(=O)N4C)CC2)c1C | -3 | 0 | -3 | -4 | -2 | nt | nt
COC(=O)c1ccc(CNC(=O)c2ccc(OC)c(S(=O)(=O)NC3CC3)c2)cc1 | nt | nt | 0 | nt | -11 | nt | nt
COc1ccc2nc(C)cc(Nc3ccc(N4CCN(C)CC4)cc3)c2c1 | 99* | 2 | 5 | 1 | 24 | 90* | 36*
Cc1ccc(-c2csc3ncnc(N4CCN(S(=O)(=O)c5cccs5)CC4)c23)cc1 | 51* | 0 | 2 | 3 | 0 | 18 | nt
CNc1nc(NCc2ccccc2)c2ccccc2n1 | 66* | 2 | 6 | 1 | 6 | 24 | nt
CCCCCN1C=CC(=C2C(=O)c3ccccc3C2=O)C=C1 | 78* | -10 | 0 | -12 | 6 | 83* | 21
CCOc1ccc(OCc2cccc(C(=O)O)c2)cc1 | 61* | -10 | 5 | -6 | -4 | 94* | 7
Cc1ncc(CO)c(/C=N/NC(=S)Nc2ccc(F)cc2)c1O | 14 | 1 | -10 | -5 | 4 | nt | nt
O=C(c1cccc(S(=O)(=O)NCc2ccccc2)c1)N1CCN(c2cccc(C(F)(F)F)c2)CC1 | 62* | 3 | -12 | -2 | 5 | 70* | 55*
Nc1ncn([C@@H]2O[C@H](CO)[C@@H](O)[C@H]2O)c(=O)n1 | 52* | 25 | -8 | 6 | 3 | 50* | 59*

Screening data: PubChem BioAssay, several laboratories
